The record followed here is ChEMBL document CHEMBL2311299, “New 2-(aryloxy)-3-phenylpropanoic acids as peroxisome proliferator-activated receptor α/γ dual agonists able to upregulate mitochondrial carnitine shuttle system gene expression” (J Med Chem, 2013).

For assay [1], the target named is T1, Peroxisome proliferator-activated receptor gamma (Homo sapiens) (UniProt P37231).
T1 sequence (whole entry): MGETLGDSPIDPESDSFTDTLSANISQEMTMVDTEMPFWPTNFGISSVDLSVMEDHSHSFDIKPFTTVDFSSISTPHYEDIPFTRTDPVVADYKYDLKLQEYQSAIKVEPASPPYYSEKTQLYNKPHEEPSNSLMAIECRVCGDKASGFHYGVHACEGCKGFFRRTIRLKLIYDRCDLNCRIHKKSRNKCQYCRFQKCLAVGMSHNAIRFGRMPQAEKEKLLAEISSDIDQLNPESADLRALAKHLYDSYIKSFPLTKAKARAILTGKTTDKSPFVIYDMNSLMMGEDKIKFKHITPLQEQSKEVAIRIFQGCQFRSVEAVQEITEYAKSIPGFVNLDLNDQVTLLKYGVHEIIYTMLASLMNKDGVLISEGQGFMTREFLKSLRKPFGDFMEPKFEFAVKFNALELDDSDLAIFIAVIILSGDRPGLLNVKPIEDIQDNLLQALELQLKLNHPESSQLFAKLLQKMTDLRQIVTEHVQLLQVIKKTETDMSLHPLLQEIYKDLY
The assay is described as follows: Transactivation of GAL4-fused human PPARgamma ligand binding domain expressed in HepG2 cells up to 10 uM after 20 hrs by luciferase reporter gene assay. Format: cell-based. The essentials:
(§1)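 HepG2 cells transiently transfected (calcium phosphate) with Gal4–PPARα-LBD or Gal4–PPARγ-LBD (30 ng), five-Gal4-element TK-luciferase reporter (100 ng) and pCMVβgal (250 ng). 4 h post-transfection, triplicate 20 h ligand treatment up to 10 μM; luciferase read, β-galactosidase measured with ONPG. Efficacy as % of maximal fold induction by Wy-14,643 (α) or rosiglitazone (γ); experiments repeated at least twice.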

In assay [2] the target is T2, Peroxisome proliferator-activated receptor alpha (Homo sapiens) (UniProt Q07869).
T2 sequence (whole entry): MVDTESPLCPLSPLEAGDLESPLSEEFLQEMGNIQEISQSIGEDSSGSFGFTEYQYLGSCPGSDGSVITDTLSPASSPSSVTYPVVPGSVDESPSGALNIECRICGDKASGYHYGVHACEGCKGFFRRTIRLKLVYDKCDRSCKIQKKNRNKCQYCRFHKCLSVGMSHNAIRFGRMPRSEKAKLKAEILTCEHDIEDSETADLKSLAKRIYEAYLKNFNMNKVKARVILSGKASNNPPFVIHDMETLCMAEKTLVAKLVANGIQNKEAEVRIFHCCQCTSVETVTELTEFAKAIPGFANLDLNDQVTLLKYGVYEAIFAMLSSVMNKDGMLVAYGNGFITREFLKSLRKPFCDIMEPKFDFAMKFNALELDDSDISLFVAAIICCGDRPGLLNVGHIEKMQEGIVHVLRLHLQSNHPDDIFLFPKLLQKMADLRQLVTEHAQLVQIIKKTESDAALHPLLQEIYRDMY
The assay is described as follows: Transactivation of GAL4-fused human PPARalpha ligand binding domain expressed in HepG2 cells after 20 hrs by luciferase reporter gene assay relative to WY-14643. In kind it is cell-based. The procedure, abridged: as §1

The target of assay [3] is T3, Peroxisome proliferator-activated receptor gamma (Homo sapiens, UniProt P37231).
T3 sequence (P37231 whole entry): T1 sequence (whole entry)
The assay is described as follows: Transactivation of GAL4-fused human PPARgamma ligand binding domain expressed in HepG2 cells after 20 hrs by luciferase reporter gene assay. In kind it is cell-based.

Assay [4] deals with T4, Peroxisome proliferator-activated receptor alpha (Homo sapiens, UniProt Q07869).
T4 sequence (Q07869 whole entry): T2 sequence (whole entry)
The assay is described as follows: Transactivation of GAL4-fused human PPARalpha ligand binding domain expressed in HepG2 cells after 20 hrs by luciferase reporter gene assay. In kind it is cell-based. The procedure, abridged:
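HepG2 cells transiently transfected (calcium phosphate) with Gal4–PPARα-LBD or Gal4–PPARγ-LBD (30 ng), five-Gal4-element TK-luciferase reporter (100 ng) and pCMVβgal (250 ng). 4 h post-transfection, triplicate 20 h ligand treatment up to 10 μM; luciferase read, β-galactosidase measured with ONPG.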

Assay [5] deals with T2, Peroxisome proliferator-activated receptor alpha (Homo sapiens). The assay is described as follows: Agonist activity at PPARalpha in human HepG2 cells assessed as upregulation of CAC mRNA expression at 1 uM after 24 hrs by RT-PCR analysis relative to control. In kind it is cell-based. The essentials: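 Total RNA from 1 × 10^6 cells, reverse transcribed, CAC or CPT1 transcript quantified by real-time PCR against human actin. Means ± SD of three duplicate independent experiments; one-way ANOVA, Bonferroni test versus control.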

Assay [6] has as its target T1, Peroxisome proliferator-activated receptor gamma (Homo sapiens). The assay is described as follows: Binding affinity to PPARgamma-LBD site A (unknown origin) at 400 uM after 3 hrs by isothermal titration calorimetry assay. The procedure, abridged:
(§2)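 ITC at 25 °C on His-tagged PPARγ LBD dialysed into 20 mM Hepes pH 8.0, 1 mM TCEP; DMSO matched (<1%). […] Conditions: ligand 400 μM into 40 μM protein (5); reverse, 400 μM protein into 40 μM ligand (6); 600 μM ligand into 60 μM protein (7); protein 47 μM pre-equilibrated 3 h 1:1 with site-A ligand, titrated with 470 μM ligand (8); reverse titration (9).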

Assay [7] concerns the target T2, Peroxisome proliferator-activated receptor alpha (Homo sapiens). The assay is described as follows: Agonist activity at PPARalpha in human HepG2 cells assessed as upregulation of CPT1 mRNA expression at 1 uM after 24 hrs by RT-PCR analysis relative to control. Format: cell-based. The procedure, abridged: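 Serum-starved HepG2 cells (24 h depletion) exposed for 24 h to 1 μM ligand; untreated cells as control; Wy 14,643 (50 μM) reference. Total RNA from 1 × 10^6 cells, reverse transcribed, CAC or CPT1 transcript quantified by real-time PCR against human actin. Means ± SD of three duplicate independent experiments; one-way ANOVA, Bonferroni test versus control.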

The target is the same in assay [8]. The assay is described as follows: Agonist activity at PPARalpha in human HepG2 cells assessed as upregulation of CPT1 protein expression at 1 uM after 48 hrs by Western blotting analysis relative to control.
Assay [9] shares this target. The assay is described as follows: Agonist activity at PPARalpha in human HepG2 cells assessed as upregulation of CAC protein expression at 1 uM after 48 hrs by Western blotting analysis relative to control.
Assay [10] deals with T1, Peroxisome proliferator-activated receptor gamma (Homo sapiens). The assay is described as follows: Binding affinity to PPARgamma-LBD site A and site B (unknown origin) at 40 uM after 3 hrs by isothermal titration calorimetry assay. The essentials:
as §2

Assay [11] shares this target. The assay is described as follows: Binding affinity to PPARgamma-LBD site B (unknown origin) in presence of (S)-2-(biphenyl-4-yloxy)-3-phenylpropanoic acid at 470 uM after 3 hrs by isothermal titration calorimetry assay. The procedure, abridged:
as §2

Assay [12] shares this target. The assay is described as follows: Binding affinity to PPARgamma-LBD site B (unknown origin) at 600 uM after 3 hrs by isothermal titration calorimetry assay. The essentials:
as §2

For assay [13] the target is unchanged. The assay is described as follows: Binding affinity to PPARgamma-LBD site B and site C (unknown origin) at 60 uM after 3 hrs by isothermal titration calorimetry assay. The essentials: as §2

Calls of active or inactive are those of the source. The calls are words filed in the database; no cut-off is given here.

For `Cc1cccc(Nc2cc(Cl)nc(SCC(=O)O)n2)c1C`, the result in assay [1] was inactive.

Turning to `Cc1ccccc1-c1ccc(O[C@@H](Cc2ccccc2)C(=O)O)cc1`, the Emax in [2] was determined as 155%. The EC50 was determined as 1360 nM in assay [3] and 67 nM in [4].

The compound `O=C(O)C(Cc1ccccc1)Oc1ccc(-c2ccccc2CCc2ccccc2)cc1` (racemic) yielded an Emax in assay [2] of 73%. The compound further had an EC50 in assay [4] of 280 nM. Besides, in assay [1], the outcome was Active.

`Cc1cc(-c2ccccc2)cc(C)c1O[C@@H](Cc1ccccc1)C(=O)O` displayed an Emax in [2] of 61%. The EC50 worked out at 3100 nM in assay [3] and 1130 nM in assay [4].

Consider `Cc1cccc(-c2ccc(OC(Cc3ccccc3)C(=O)O)cc2)c1` (racemic), for which, in assay [2], the Emax is 69%. Further, the EC50 in [3] amounted to 460 nM; in [4] it was 220 nM.

As for `CC(C)c1ccccc1-c1ccc(OC(Cc2ccccc2)C(=O)O)cc1` (single isomer, unassigned; form 1) [listing 1 of 2 here], the results for the fold change (FC) in assay [5] and in [7] were 1.5 and 2.3, respectively. Besides, the Ka in assay [6] was 3.6 ×10⁵ /M; in assay [10], 3.1 ×10⁵ /M; in assay [11], 1.87 ×10⁵ /M. The compound also gave an Emax in assay [2] of 147%. Moreover, the result in assay [8] and in assay [9] was Active.

Take `Cc1ccc(-c2ccc(O[C@@H](Cc3ccccc3)C(=O)O)cc2)cc1`: in assay [2], the Emax stood at 74%. Further, the EC50 in [3] stood at 590 nM; in assay [4], 210 nM.

In [2], `CCc1ccccc1-c1ccc(O[C@@H](Cc2ccccc2)C(=O)O)cc1` gave an Emax of 143%. Also, the figures for the EC50 in assay [3] and in [4] were 1200 nM and 12 nM, respectively.

On to `CC(C)c1ccccc1-c1ccc(OC(Cc2ccccc2)C(=O)O)cc1` (single isomer, unassigned; form 1) [listing 2 of 2 here], for which the EC50 in assay [3] was 1000 nM; in [4] it was 12 nM.

In [4], `CC(C)c1ccccc1-c1ccc(OC(Cc2ccccc2)C(=O)O)cc1` (single isomer, unassigned; form 2) [listing 1 of 2 here] came in with an EC50 of 100 nM.

In assay [2], `Cc1cc(-c2ccccc2)ccc1O[C@@H](Cc1ccccc1)C(=O)O` gave an Emax of 68%. For the same compound, the EC50 was 700 nM in assay [3] and 990 nM in [4].

As to `CCCCCc1ccccc1-c1ccc(OC(Cc2ccccc2)C(=O)O)cc1` (racemic), in assay [2], the Emax stood at 107%. The compound also came in with an EC50 in assay [4] of 500 nM. The outcome in [1] was Active.

In [2], `Cc1cc(O[C@@H](Cc2ccccc2)C(=O)O)ccc1-c1ccccc1` returned an Emax of 120%. Further, the values for the EC50 in assay [3] and in [4] were 700 nM and 80 nM, respectively.

Take `O=C(O)[C@H](Cc1ccccc1)Oc1ccc(-c2ccccc2)cc1`: the Emax in assay [2] amounted to 116%.

`CC(C)(Sc1ccc(CCN(CCCCC2CCCCC2)C(=O)NC2CCCCC2)cc1)C(=O)O`: the outcome in assay [7] was Active.

In assay [2], `Cc1ccccc1-c1ccc(O[C@@H](Cc2ccccc2)C(=O)O)cc1C` had an Emax of 133%. Further, the EC50 in assay [3] stood at 640 nM; in assay [4] it was 31 nM.

Compound `O=C(O)[C@H](Cc1ccccc1)Oc1ccc(-c2ccccc2-c2ccccc2)cc1` showed an Emax in assay [2] of 132%. The EC50 in assay [3] was found to be 1400 nM; in [4], 44 nM.

In turn, `O=C(O)[C@H](Cc1ccccc1)Oc1ccc(-c2ccccc2F)cc1` came in with an Emax in assay [2] of 68%. For the same compound, the EC50 in assay [3] is 690 nM; in assay [4], 120 nM.

Compound `Cc1cc(OC(Cc2ccccc2)C(=O)O)cc(C)c1-c1ccccc1` (racemic) gave an Emax in assay [2] of 50%. The EC50 in [3] is 2040 nM; in [4], 2100 nM.

As to `Cc1cccc(C)c1-c1ccc(O[C@@H](Cc2ccccc2)C(=O)O)cc1`, the Emax in [2] was 123%. For the same compound, the EC50 stood at 2540 nM in [3] and 230 nM in assay [4].

In assay [2], `COc1ccccc1-c1ccc(O[C@@H](Cc2ccccc2)C(=O)O)cc1` registered an Emax of 124%. Moreover, the figures for the EC50 in assay [3] and in assay [4] were 2300 nM and 130 nM, respectively.

`O=C(O)[C@H](Cc1ccccc1)Oc1ccc(-c2ccccc2C(F)(F)F)cc1` registered an Emax in assay [2] of 126%. Further, the EC50 in [3] was found to be 1000 nM; in assay [4], 22 nM.

In turn, `CCCc1ccccc1-c1ccc(OC(Cc2ccccc2)C(=O)O)cc1` (racemic) returned an Emax in assay [2] of 131%. Moreover, a half-maximal response in assay [4] (EC50) required 240 nM. In assay [1], the outcome was Active.

Compound `CC(C)c1ccccc1-c1ccc(OC(Cc2ccccc2)C(=O)O)cc1` (single isomer, unassigned; form 2) [listing 2 of 2 here] registered an Emax in assay [2] of 145%. For the same compound, the Ka in assay [12] is 1.34 ×10⁵ /M; in [13], 1.3 ×10⁵ /M. In assay [1], the result was Active.
